# Laboratory results from ChEMBL document CHEMBL1145965, “4-Substituted 4-hydroxycyclohexa-2,5-dien-1-ones with selective activities against colon and renal cancer cell lines” (J Med Chem, 2003).
# pIC50: −log10 of the molar value.
# Legend:
# K562 = assay: Concentration of compound that cause 50% cytotoxicity of K-562 leukemia cell line; type: functional; details: Homo sapiens, read-out: LC50 (the source's name)
# How it was run: (§1)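 NCI 60-cell-line panel screen. Each line was seeded in 96-well plates at a density set by its growth characteristics and incubated drug-free for 24 h. Test agents were then added at five 10-fold dilutions, with a top concentration of 100 μM.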
# MDA-MB-435 = assay: Concentration of compound that cause 50% cytotoxicity of MDA-MB-435 breast cancer cell line; type: functional; details: Homo sapiens, read-out: Log LC50 (the source's name) (converted); how it was run: as §1
# U-251 = assay: Concentration of compound that cause 50% cytotoxicity of U251 CNS cancer cell line; type: functional; details: Homo sapiens, read-out: Log LC50 (the source's name) (converted); how it was run: as §1
# SK-OV-3 = assay: Concentration of compound that cause 50% cytotoxicity of SK-OV-3 ovarian cancer cell line; type: functional; details: Homo sapiens, read-out: Log LC50 (the source's name) (converted); how it was run: as §1
# LOX IMVI = assay: Concentration of compound that cause 50% cytotoxicity of LOX IMVI melanoma cell line; type: functional; details: Homo sapiens, read-out: Log LC50 (the source's name) (converted); how it was run: as §1
# SK-MEL-5 = assay: Concentration of compound that cause 50% cytotoxicity of SK-MEL-5 melanoma cell line; type: functional; details: Homo sapiens, read-out: Log LC50 (the source's name) (converted); how it was run: as §1
# [1] = Inhibitory activity against MDA-468 mammary carcinoma cell line; type: functional, cell-based, Homo sapiens; details: mda-mb-468
# How it was run: (§2)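 Cells grown in RPMI 1640 with 2 mM L-glutamine and 10% fetal calf serum, 37 °C, 5% CO2. Seeded at 5 × 10³ per well, 24 h adherence, then drug 0.1 nM–100 μM final (n = 8; DMSO stocks, dilutions in medium) for 72 h.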
# NCI-H23 = assay: Concentration of compound that cause 50% cytotoxicity of NCI-H23 non small cell lung cancer cell line; type: functional; details: Homo sapiens, read-out: Log LC50 (the source's name) (converted); how it was run: as §1
# SF-295 = assay: Concentration of compound that cause 50% cytotoxicity of SF-295 CNS cancer cell line; type: functional; details: Homo sapiens, read-out: Log LC50 (the source's name) (converted); how it was run: as §1
# HT-29 [2] = assay: Concentration of compound that cause 50% cytotoxicity of HT-29 colon cancer cell line; type: functional; details: Homo sapiens, read-out: Log LC50 (the source's name) (converted); how it was run: as §1
# A498 = assay: Concentration of compound that cause 50% cytotoxicity of A498 renal cancer cell line; type: functional; details: Homo sapiens, read-out: Log LC50 (the source's name) (converted); how it was run: as §1
# [3] = tested on: Panel NCI-60 (60 carcinoma cell lines); assay: In vitro mean growth inhibitory activity against 60-cell panel; type: functional; details: Homo sapiens
# COLO 205 = assay: Concentration of compound that cause 50% cytotoxicity of COLO 205 colon cancer cell line; type: functional; details: Homo sapiens, read-out: Log LC50 (the source's name) (converted); how it was run: as §1
# MDA-N = assay: Concentration of compound that cause 50% cytotoxicity of MDA-N breast cancer cell line; type: functional; details: Homo sapiens, read-out: Log LC50 (the source's name) (converted); how it was run: as §1
# SK-MEL-2 = assay: Concentration of compound that cause 50% cytotoxicity of SK-MEL-2 melanoma cell line; type: functional; details: Homo sapiens, read-out: Log LC50 (the source's name) (converted); how it was run: as §1
# MDA-MB-231 = assay: Concentration of compound that cause 50% cytotoxicity of MDA-MB-231/ATCC breast cancer cell line; type: functional; details: Homo sapiens, read-out: Log LC50 (the source's name) (converted); how it was run: as §1
# EKVX = assay: Concentration of compound that cause 50% cytotoxicity of EKVX non small cell lung cancer cell line; type: functional; details: Homo sapiens, read-out: Log LC50 (the source's name) (converted); how it was run: as §1
# HOP-92 = assay: Concentration of compound that cause 50% cytotoxicity of HOP-92 non small cell lung cancer cell line; type: functional; details: Homo sapiens, read-out: Log LC50 (the source's name) (converted); how it was run: as §1
# NCI-H322M = assay: Concentration of compound that cause 50% cytotoxicity of NCI-H322M non small cell lung cancer cell line; type: functional; details: Homo sapiens, read-out: Log LC50 (the source's name) (converted); how it was run: as §1
# IGROV-1 = assay: Concentration of compound that cause 50% cytotoxicity of IGROV1 ovarian cancer cell line; type: functional; details: Homo sapiens, read-out: Log LC50 (the source's name) (converted); how it was run: as §1
# CAKI-1 = assay: Concentration of compound that cause 50% cytotoxicity of CAKI-1 renal cancer cell line; type: functional; details: Homo sapiens, read-out: Log LC50 (the source's name) (converted); how it was run: as §1
# HT-29 [4] = assay: Inhibitory activity against HT-29 colon cancer cell line; type: functional, cell-based; details: Homo sapiens; how it was run: as §2
# SF-268 = assay: Concentration of compound that cause 50% cytotoxicity of SF-268 CNS cancer cell line; type: functional; details: Homo sapiens, read-out: Log LC50 (the source's name) (converted); how it was run: as §1
# HCT-116 = assay: In vitro lethal concentration against most sensitive colon HCT116 cell line; type: functional; details: Homo sapiens, read-out: LC50 (the source's name)
# [5] = tested on: Panel NCI-60 (60 carcinoma cell lines); assay: In vitro mean growth lethal concentration in colon subpanel against 60-cell panel; type: functional; details: Homo sapiens, read-out: Mean LC50
# MCF7 = assay: Inhibitory activity against MCF-7 mammary carcinoma cell line; type: functional, cell-based; details: Homo sapiens; how it was run: as §2
# SR = assay: Concentration of compound that cause 50% cytotoxicity of SR leukemia cell line; type: functional; details: Homo sapiens, read-out: LC50 (the source's name); how it was run: as §1
# NCI-H460 = assay: Concentration of compound that cause 50% cytotoxicity of NCI-H460 non small cell lung cancer cell line; type: functional; details: Homo sapiens, read-out: Log LC50 (the source's name) (converted); how it was run: as §1
# ACHN = assay: In vitro lethal concentration against most sensitive ACHN cell line; type: functional; details: Homo sapiens, read-out: LC50 (the source's name)
# Malme-3M = assay: Concentration of compound that cause 50% cytotoxicity of MALME -3M melanoma cell line; type: functional; details: Homo sapiens, read-out: Log LC50 (the source's name) (converted); how it was run: as §1
# SW-620 = assay: In vitro lethal concentration against least sensitive colon SW-620 cell line; type: functional; details: Homo sapiens, read-out: LC50 (the source's name)
# A549 = assay: Concentration of compound that cause 50% cytotoxicity of A549/ATCC non small cell lung cancer cell line; type: functional; details: Homo sapiens, read-out: Log LC50 (the source's name) (converted); how it was run: as §1
smiles,measurement,setting,value
O=C1C=CC(O)(c2nc3ccccc3s2)C=C1,CC50,K562,> 4 µM
same,CC50,MDA-MB-435,1510 nM
same,CC50,U-251,2570 nM
same,CC50,SK-OV-3,38 µM
same,CC50,LOX IMVI,3.8 µM
same,CC50,SK-MEL-5,24 µM
same,pIC50,[1],6.10
same,CC50,NCI-H23,5.13 µM
same,CC50,SF-295,4.68 µM
same,CC50,HT-29 [2],692 nM
same,CC50,A498,8.51 µM
same,GI50,[3],230 nM
same,CC50,COLO 205,5.13 µM
same,CC50,MDA-N,1000 nM
same,CC50,SK-MEL-2,7.08 µM
same,CC50,MDA-MB-231,5.75 µM
same,CC50,EKVX,5.75 µM
same,CC50,HOP-92,3.72 µM
same,CC50,NCI-H322M,23.4 µM
same,CC50,IGROV-1,5.37 µM
same,CC50,CAKI-1,1350 nM
same,pIC50,HT-29 [4],6.42
same,CC50,SF-268,6.31 µM
same,CC50,HCT-116,430 nM
same,CC50,[5],1760 nM
same,pIC50,MCF7,6.46
same,CC50,SR,> 4 µM
same,CC50,NCI-H460,44.7 µM
same,CC50,ACHN,690 nM
same,CC50,Malme-3M,2340 nM
same,CC50,SW-620,> 100 µM
same,CC50,A549,43.7 µM
